Screening data (PubChem)
An excerpt weighted towards active compounds, which were near 1.9% of everything screened.
DNMT1 block: DNMT1 (human) enzyme inhibition. actives 0.83% (n = 360,000). DNMT1 molecular beacon, Hinp1I cleavage, fluorescence. inhibition (reported as % activation of signal), % at 10 µM. AID 588458. P26358; in the data active = inhibition above about 50%
SUMO1-SIM PPI: alters human SUMO1 binding to SIM partners; P63165; SUMO1 binding to a labelled peptide, TR-FRET, 1 h; inhibition, % at 20 µM; actives 0.33% (n = 360,000); AID 602429; in the data active = inhibition above about 37%
STEP inh: inhibitors of human striatal-enriched phosphatase STEP; P54829; recombinant STEP, OMFP fluorogenic substrate, fluorescence; inhibition, % at 20 µM; actives 0.25% (n = 360,000); AID 588621;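 active = inhibition at 20 µM, scaled per plate between control wells, above about 37%, limit read from the data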;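 note: 0% = DMSO with enzyme and substrate and 100% = substrate only without enzyme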
Target sequence (P54829 whole entry, looked up): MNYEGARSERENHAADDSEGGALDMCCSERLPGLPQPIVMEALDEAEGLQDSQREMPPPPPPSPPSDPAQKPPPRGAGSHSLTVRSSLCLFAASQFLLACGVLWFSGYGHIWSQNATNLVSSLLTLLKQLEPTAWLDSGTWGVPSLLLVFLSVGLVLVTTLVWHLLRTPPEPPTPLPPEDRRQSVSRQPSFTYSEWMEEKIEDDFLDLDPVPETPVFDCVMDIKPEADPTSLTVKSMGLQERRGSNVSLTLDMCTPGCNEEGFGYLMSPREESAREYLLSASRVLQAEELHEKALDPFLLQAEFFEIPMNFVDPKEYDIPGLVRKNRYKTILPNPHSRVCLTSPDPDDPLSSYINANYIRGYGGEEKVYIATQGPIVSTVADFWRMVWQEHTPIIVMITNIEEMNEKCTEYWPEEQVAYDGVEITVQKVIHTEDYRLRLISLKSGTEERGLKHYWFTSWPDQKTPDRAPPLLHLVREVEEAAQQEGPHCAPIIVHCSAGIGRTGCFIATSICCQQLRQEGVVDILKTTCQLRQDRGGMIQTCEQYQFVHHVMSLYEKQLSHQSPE
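Assay system: isolated STEP enzyme. Buffer or medium: pH 6.0 Bis-Tris with DTT and Tween 20. Also added: fluorogenic phosphatase substrate OMFP at 25 µM final. Dosing: 20 µM, 1% DMSO. Timing: 20 min reaction, room temperature, in the dark. Measured by: fluorescence intensity, excitation 480 nm, emission 540 nm. Evaluation: normalized % inhibition.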
LMPTP block: blocks human LMPTP phosphatase; inhibition, % at 20 µM; recombinant LMPTP-A, OMFP fluorogenic substrate, fluorescence intensity; P24666; actives 0.22% (n = 360,000);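 active = compounds that cut the enzyme signal by at least half of the control window in the single-dose screen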;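 note: plate controls were DMSO wells with enzyme plus substrate for no effect and substrate without enzyme for full effect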
Target sequence (P24666 whole entry, looked up): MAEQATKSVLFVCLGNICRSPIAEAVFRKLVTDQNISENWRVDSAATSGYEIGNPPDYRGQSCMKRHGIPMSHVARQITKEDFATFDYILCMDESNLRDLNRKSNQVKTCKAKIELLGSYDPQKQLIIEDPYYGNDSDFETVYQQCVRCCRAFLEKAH
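Test system: LMPTP-A phosphatase enzyme; input: 0.625 nM LMPTP-A final; reagent: OMFP substrate, 400 µM final; compound dosing: 20 µM single dose, 3% DMSO; incubation: 50 min dark incubation at room temperature; measured by: endpoint fluorescence intensity from OMFP dephosphorylation; measure: % inhibition relative to no-enzyme and uninhibited control wells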
CSN inh: CSN deneddylation inhibition; inhibition, % at 12.5 µM; Purified CSN, SCF-Nedd8-OG deneddylation, fluorescence polarization; Q92905; actives 0.38% (n = 360,000);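 active = pattern-corrected inhibition above about 35%, with an unprinted fluorescence ratio check between 0.5 and 1.5, limit read from the data, passing the limit was not always enough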;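 note: 0% = enzyme with substrate and 100% = substrate without enzyme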
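Test system: purified human Csn5 enzyme expressed in HEK293T cells. Amount: 0.24 nM enzyme. Reagent: SCFSkp2-Nedd8OG substrate at 10 nM final. Schedule: 90 min incubation of compound, enzyme and substrate at room temperature. Detection: fluorescence polarization. Read-out: % inhibition of substrate cleavage by Csn5.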
Scp1 inh: blocks human Scp-1 phosphatase activity; Q9GZU7; Recombinant Scp1, phosphopeptide, malachite green phosphate absorbance; inhibition, % at 20 µM; actives 0.88% (n = 340,000); AID 493091;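 active = inhibition above about 50% at 20 µM, limit read from the data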;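 note: plate controls were DMSO wells with enzyme for no effect and wells lacking enzyme for full effect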
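Times: enzyme reaction 45 min at room temperature, colour 5 min, stabilisation 30 min. Material: SCP-1 catalytic fragment, aa 76-261. Medium: Acidic Tris acetate buffer with magnesium and detergent. Signal: colorimetric free-phosphate detection, absorbance 630 nm. Read-out basis: % inhibition of SCP-1 phosphate liberation. Reagent: Phosphorylated 17-residue peptide substrate.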
An asterisk follows results filed as active; / = no result shown; + = active, no number.

SMILES	DNMT1 block	SUMO1-SIM PPI	STEP inh	LMPTP block	CSN inh	Scp1 inh
CC(C)Cn1c(SCC(=O)NCc2ccc(Cl)cc2)nnc1-c1cccc(S(=O)(=O)N2CCOCC2)c1	-6.0	-4.4	-4.2	-0.3	-2.4	2.3
O=C(NN1C(=O)CSC1=S)C(=O)NN1C(=O)CSC1=S	58.1*	40.0*	8.0	0.1	2.3	55.1*
Cc1ccccc1NC(=O)CSc1nnc(-c2ccco2)c(-c2ccco2)n1	105.6*	26.9	6.0	28.9	41.6	68.2*
Cc1nc2sc3c(c2c(=O)[nH]1)CCC3	0.1	0.5	-1.8	-3.0	2.0	0.3
Cc1c(C(=O)NCc2cccs2)sc(=O)n1Cc1ccc(S(=O)(=O)N(C)C)cc1	0.7	-1.6	-0.9	-1.1	-1.4	/
O=S(=O)(O)c1ccc(O)c2cc(Nc3ccccc3)ccc12	96.0*	120.2*	99.4*	95.6*	11.4	95.8*
Cc1ccccc1CNC(=O)CN1C(=O)c2ccccc2S1(=O)=O	-1.9	-1.4	-0.5	-0.3	1.4	1.8
Cc1ccc(C(=O)Cn2c(=N)n(CCN3CCOCC3)c3ccccc32)cc1	-0.2	0.4	0.4	0.5	-0.6	-2.3
CC(Nc1nc(N2CCNCC2)nc2ccccc12)c1ccccc1 (stereo not drawn)	-12.1	-0.1	7.0	85.0*	7.1	5.4
O=C(N/N=C/c1cccnc1)c1cc2c(ccc3ccccc32)o1	0.0	20.0	6.8	1.5	55.2*	37.7
CC1(C)Cc2c(c(=S)nc(-c3ccccc3)n2CCCN2CCOCC2)CO1	-3.6	-0.7	0.1	-3.1	37.2*	-5.2
Cn1c(SCC(=O)NCC2CCCO2)nnc1-c1ccco1 (stereo not drawn)	1.4	-1.7	1.3	-0.6	-3.6	-7.6
CC1C(=O)N(Cc2cn(Cc3ccco3)nn2)CCS(=O)(=O)N1Cc1ccc(-c2cccnc2)cc1 (stereo not drawn)	-0.5	17.9	-0.3	53.7*	9.6	/
CCN1CCC2(CC1)N=C(c1ccc(F)cc1)C(=S)N2C(=O)c1ccc(C(C)(C)C)cc1	4.3	16.5	55.6*	-1.2	-6.7	6.2
COc1ccc(NC(=O)COC(=O)C2CC(=O)N(c3ccc(C)cc3)C2)cc1 (stereo not drawn)	1.7	-1.2	3.8	-0.4	-4.7	-6.4
CC1CCN(C2=NC(=O)/C(=C/c3cn(-c4ccccc4)nc3-c3cccc(S(=O)(=O)N(C)C)c3)S2)CC1	-6.7	-7.6	10.9	5.6	2.6	7.1
Cc1ccc(NC(=O)C2CCN(S(=O)(=O)c3ccc4ccccc4c3)CC2)nc1	-0.7	-7.8	-0.3	-7.5	-4.8	-1.2
O=C(CCc1nnc2n(Cc3ccc(Cl)cc3)c(=O)c3ccccc3n12)N1CCN(c2ccccn2)CC1	-3.9	-0.8	7.8	63.7*	0.9	4.7
CN(C)/C=C1\C(=O)Nc2ccccc21	-0.5	-8.2	-3.7	-1.0	9.1	-3.6
CC(=O)Nc1ccc(NC(=O)c2cc(-c3cc(C)c(C)cc3O)n[nH]2)cc1	-3.5	39.7*	-0.5	0.7	7.3	-5.9
Nc1cccc2c(O)cc(S(=O)(=O)O)cc12	114.3*	75.8*	92.4*	77.7*	28.7	92.9*
COc1ccc(/C=N/Nc2cc(C)nc3ccc(OC)cc23)c(OC)c1	51.2*	87.4*	6.4	28.8	17.6	-7.3
C/C(N)=C(/C#N)C(=O)CSc1nc2ccccc2c(=O)n1Cc1ccc(F)cc1	34.0	0.4	24.1	17.5	9.6	72.6*
CCn1cc([N+](=O)[O-])c(=O)c2cc(F)c(N3CCOCC3)cc21	0.3	-2.5	-0.6	0.1	-1.8	-9.7
CN(CCCC(=O)Nc1ccc(OC(F)F)cc1)S(=O)(=O)c1ccc(F)cc1	-2.4	-1.0	0.0	0.3	-1.3	-3.1
SMILES	DNMT1 block	SUMO1-SIM PPI	STEP inh	LMPTP block	CSN inh	Scp1 inh
CC1(C(=O)NCc2ccc(Cl)c(Cl)c2)Oc2cccnc2NC1=O (stereo not drawn)	-0.5	0.1	-3.5	-0.5	-0.7	-7.4
O=C(CN1C(=O)/C(=C2\SC(=S)N(CCS(=O)(=O)O)C2=O)c2ccccc21)Nc1cccc(Br)c1	13.9	17.0	97.9*	82.6*	21.0	101.3*
CNc1nc(Cl)c(SC)c(NCc2cccc(OC)c2)n1	1.1	2.4	-0.6	0.9	-3.5	-5.7
C=CCSc1nnc(NC(=O)CSc2nc3ccccc3[nH]2)s1	20.5	5.9	5.3	0.6	0.7	23.4
Cc1nnc(N=c2ssnc2Cl)o1	-9.7	-5.5	14.4	55.5*	-6.3	11.9
O=C1/C(=C/c2ccc(O)c(O)c2)Oc2cc(O)ccc21	6.2	-24.2	1.5	3.5	29.6	-4.3
COc1cc(N2CCCC2)c(OC)cc1/C=C(/C#N)c1cccc(F)c1	6.5	-30.1	-15.4	4.5	53.5*	2.2
Cn1nnnc1SCC1=C(C(=O)O)N2C(=O)[C@@H](NC(=O)[C@H](O)c3ccccc3)[C@H]2SC1	88.1*	35.4	27.7	1.2	20.3	90.3*
CC(=O)c1c(O)c(C)c(O)c2c1OC1=CC(=O)/C(=C(/C)N)C(=O)C12C (stereo not drawn)	3.6	3.0	3.4	1.3	4.1	/
CC(=O)c1cccc(NC(=O)CNC(=O)Cc2cccc3ccccc23)c1	-3.4	0.5	-2.3	3.2	-1.8	-3.8
O=C(CCCn1c(SCC(=O)c2ccc(O)c(O)c2)nc2ccccc2c1=O)NCC1CCCO1 (stereo not drawn)	6.7	6.1	1.8	51.3*	0.9	-5.8
O=C(CCC(=O)N1CCN(c2ccccc2F)CC1)c1ccc(Cl)s1	-2.1	-7.5	2.7	1.2	-3.8	-5.0
CCOc1ccc(-c2cc(C(=O)Nc3cccc(C(F)(F)F)c3)[nH]n2)c(C)c1	-0.7	1.9	1.0	0.0	-1.5	/
Cc1ccc(Cn2c(=N)n(CC(=O)c3ccc([N+](=O)[O-])cc3)c3ccccc32)cc1	24.2	-21.8	-2.6	2.7	42.5*	14.3
c1cncc(-c2nc3ccccc3s2)c1	2.2	48.4*	-0.4	0.4	-0.8	-0.8
O=C(Nc1cccc(NC(=O)c2ccccc2Cl)c1)c1ccco1	1.2	2.5	0.7	0.0	1.2	-10.5
O=C(COc1ccccc1Cl)Nc1ccc(C(=O)O)cc1NC(=O)COc1ccccc1Cl	1.9	5.7	-2.1	-0.6	-1.6	3.4
O=S(=O)(O)c1cc(O)c2ccc(Nc3ccccc3)cc2c1	100.0*	82.6*	98.7*	92.5*	38.8	99.5*
COc1ccccc1Nc1ccc2c(O)cc(S(=O)(=O)O)cc2c1	94.5*	91.6*	97.1*	84.9*	27.0	81.5*
N=c1c(C(=O)NCc2ccco2)cc2c(=O)n3ccccc3nc2n1Cc1ccccc1	75.5*	1.7	3.7	58.9*	8.7	7.6
